Measurements taken from ChEMBL document CHEMBL1154598, “7-Hydroxy-benzopyran-4-one derivatives: a novel pharmacophore of peroxisome proliferator-activated receptor alpha and -gamma (PPARalpha and gamma) dual agonists” (J Med Chem, 2009).
Active and inactive are the calls of the source. The rule behind the calls is not given here.

Assays:
[1] = molecular target: T1, Peroxisome proliferator-activated receptor gamma (Homo sapiens) (UniProt P37231); assay: Agonist activity at human PPARgamma expressed in HEK293 cells co-transfected with PPRE assessed as beta-galactosidase signal at 25 uM after 48 hrs by reporter gene assay relative to control; type: functional, cell-based
T1 sequence (whole entry): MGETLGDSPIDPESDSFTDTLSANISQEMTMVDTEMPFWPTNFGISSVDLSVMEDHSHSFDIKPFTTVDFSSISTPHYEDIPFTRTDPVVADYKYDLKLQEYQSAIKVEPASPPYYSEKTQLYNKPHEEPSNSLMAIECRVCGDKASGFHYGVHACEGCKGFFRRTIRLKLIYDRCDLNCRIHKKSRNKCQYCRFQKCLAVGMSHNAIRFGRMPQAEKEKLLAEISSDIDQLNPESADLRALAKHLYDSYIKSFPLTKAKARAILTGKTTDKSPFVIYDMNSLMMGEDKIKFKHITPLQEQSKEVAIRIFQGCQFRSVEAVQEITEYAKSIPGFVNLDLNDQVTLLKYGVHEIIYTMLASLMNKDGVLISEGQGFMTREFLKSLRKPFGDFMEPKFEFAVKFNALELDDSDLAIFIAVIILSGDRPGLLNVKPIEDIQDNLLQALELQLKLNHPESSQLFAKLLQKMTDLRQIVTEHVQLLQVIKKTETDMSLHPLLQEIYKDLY
How it was run: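 HEK293 cells were transfected with FuGENE 6 using a PPRE-luciferase reporter, pSG5-hPPARγ1 and a β-galactosidase control plasmid. After 24 h they were replated at 5 × 10⁴ cells/well, attached overnight, then treated for 48 h with 0.1% DMSO as vehicle. Luciferase was read, normalized to the β-gal signal and reported as fold activation over vehicle. Mean of two experiments in triplicate.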

[2] = molecular target: T2, Peroxisome proliferator-activated receptor alpha (Homo sapiens) (UniProt Q07869); assay: Agonist activity at human PPARalpha expressed in HEK293 cells co-transfected with PPRE assessed as beta-galactosidase signal at 40 uM after 48 hrs by reporter gene assay relative to control; type: functional, cell-based
T2 sequence (whole entry): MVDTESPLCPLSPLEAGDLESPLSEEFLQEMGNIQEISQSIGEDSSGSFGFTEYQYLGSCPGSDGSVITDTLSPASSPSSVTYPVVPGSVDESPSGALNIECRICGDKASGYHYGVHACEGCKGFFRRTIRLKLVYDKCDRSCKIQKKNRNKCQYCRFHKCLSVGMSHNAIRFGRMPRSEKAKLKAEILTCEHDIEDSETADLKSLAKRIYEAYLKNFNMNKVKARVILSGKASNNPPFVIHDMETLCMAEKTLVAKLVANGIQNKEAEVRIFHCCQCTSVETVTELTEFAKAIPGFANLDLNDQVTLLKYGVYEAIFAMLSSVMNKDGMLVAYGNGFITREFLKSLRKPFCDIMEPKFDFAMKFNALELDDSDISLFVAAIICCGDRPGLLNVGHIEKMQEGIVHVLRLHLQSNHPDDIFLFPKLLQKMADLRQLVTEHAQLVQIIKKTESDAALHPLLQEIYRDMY
How it was run: (§1)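 Human PPARα transactivation in HEK293 cells grown in DMEM/F-12 with 10% heat-inactivated FBS. Cells were transfected with FuGENE 6 using a PPRE-luciferase reporter, pBI-G-hPPARα and a β-galactosidase control plasmid. After 24 h they were replated at 5 × 10⁴ cells/well, attached overnight, then dosed for 48 h with 0.1% DMSO as vehicle. Luciferase was normalized to β-gal and expressed as fold over vehicle. Two experiments, each in triplicate.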

[3] = molecular target: T2, Peroxisome proliferator-activated receptor alpha (Homo sapiens); assay: Agonist activity at human PPARalpha expressed in HEK293 cells co-transfected with PPRE assessed as beta-galactosidase signal at 25 uM after 48 hrs by reporter gene assay relative to control; type: functional, cell-based; how it was run: as §1
[4] = Cytotoxicity against HEK293 cells assessed as viable cells at 100 uM after 48 hrs by aqueous one solution cell proliferation assay relative to control; type: cell-based; settings: human, read-out: Activity
How it was run: (§2)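 HEK293 cells were seeded overnight, then exposed to 0–100 μM compound for 48 h at 37 °C in 5% CO₂. MTS reagent was added for a further 2 h and absorbance read at 490 nm. Viability is given as % relative to DMSO vehicle control. Two experiments, each in quadruplicate.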

[5] = molecular target: T3, Peroxisome proliferator-activated receptor gamma (Homo sapiens, UniProt P37231); assay: Agonist activity at human PPARgamma assessed as luciferase activity by transactivation assay; type: functional
T3 sequence (P37231 whole entry): T1 sequence (whole entry)
How it was run: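 Transiently transfected HEK293 (PPRE-luciferase reporter plus pSG5-hPPARγ1 and β-gal control), compound exposure 48 h. EC50 is the ligand concentration giving half-maximal fold induction of β-gal-normalized luciferase, fitted by nonlinear regression. Means of three experiments.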

[6] = Cytotoxicity against HEK293 cells assessed as viable cells at 50 uM after 48 hrs by aqueous one solution cell proliferation assay relative to control; type: cell-based; settings: human, read-out: Activity; how it was run: as §2
[7] = Cytotoxicity against HEK293 cells assessed as viable cells at 10 uM after 48 hrs by aqueous one solution cell proliferation assay relative to control; type: cell-based; settings: human, read-out: Activity; how it was run: as §2
[8] = molecular target: T4, Peroxisome proliferator-activated receptor alpha (Homo sapiens, UniProt Q07869); assay: Agonist activity at human PPARalpha assessed as luciferase activity by transactivation assay; type: functional
T4 sequence (Q07869 whole entry): T2 sequence (whole entry)

[9] = molecular target: T1, Peroxisome proliferator-activated receptor gamma (Homo sapiens); assay: Agonist activity at PPARgamma expressed in mouse RAW264.7 cells assessed as beta-galactosidase signal at 10 uM by reporter gene assay relative to control; type: functional, cell-based

| SMILES | fold change (FC) [1] | fold change (FC) [2] | fold change (FC) [3] | other results |
| --- | --- | --- | --- | --- |
| COc1cc(-c2coc3cc(OC4CCCCO4)ccc3c2=O)cc(OC)c1OC (stereo not drawn) | 2.3 | – | – | – |
| COc1ccc(-c2coc3cc(O)ccc3c2=O)cc1 | 12.8 | 7.8 | 7.5 | – |
| O=c1c(-c2cccc(OC(F)(F)F)c2)coc2cc(O)ccc12 | 2.1 | – | – | – |
| CCc1cc2c(=O)c(-c3ccc4c(c3)OCO4)coc2cc1O | 12.7 | – | – | – |
| O=c1c(-c2ccc(F)cc2F)coc2cc(O)ccc12 | 13.8 | – | – | – |
| O=c1c(-c2ccc3c(c2)OCCO3)coc2cc(O)ccc12 | 11.3 | – | – | – |
| O=c1c(-c2ccc(C(F)(F)F)cc2)coc2cc(O)ccc12 | 4.4 | – | – | – |
| COc1ccc(-c2coc3cc(O)ccc3c2=O)cc1OC | 10.5 | – | – | – |
| O=c1cc(-c2ccc(O)c(O)c2)oc2ccccc12 | 5 | 7.7 | 2.8 | – |
| O=c1c(-c2ccc3c(c2)OCCO3)coc2cc(OC3CCCCO3)ccc12 (stereo not drawn) | 2 | 3.3 | 2.5 | – |
| COc1cccc(/C=C/C(=O)c2ccc(O)cc2O)c1 | 2.1 | – | – | – |
| CCc1cc2c(=O)c(-c3ccc4c(c3)OCO4)c(C)oc2cc1O | 5.3 | – | – | – |
| O=C(/C=C/c1ccc(O)cc1)c1ccc(O)cc1O | 1.3 | – | – | – |
| COc1cc(-c2coc3cc(O)ccc3c2=O)cc(OC)c1OC | – | – | – | Activity [1]: inactive |
| CN(CCOc1ccc(C[C@H](Nc2ccccc2C(=O)c2ccccc2)C(=O)O)cc1)c1ccccn1 | – | – | – | viability at 48 h, 100 µM [4]: 33% |
| O=c1c(-c2ccc(O)cc2)coc2cc(O)cc(O)c12 | 3.4 | – | – | – |
| O=c1cc(-c2ccc(O)cc2)oc2cc(O)ccc12 | 5 | 2.6 | 1.5 | – |
| COc1cccc(-c2coc3cc(O)ccc3c2=O)c1 | 57.5 | 43 | 16.5 | EC50 [5]: 22.3 µM; viability at 48 h, 50 µM [6]: > 67%; viability at 48 h, 10 µM [7]: > 90%; viability at 48 h, 100 µM [4]: > 60%; EC50 [8]: 23.1 µM |
| COc1ccccc1/C=C/C(=O)c1ccc(O)cc1O | 1.1 | – | – | – |
| Cc1[nH]nc(-c2ccc(O)cc2O)c1-c1ccc(F)cc1 | 5.3 | – | – | – |

| SMILES | fold change (FC) [1] | fold change (FC) [2] | fold change (FC) [3] | other results |
| --- | --- | --- | --- | --- |
| O=c1c(-c2ccc(F)cc2)coc2cc(O)ccc12 | 148 | 28.7 | 8.6 | EC50 [5]: 15.4 µM; viability at 48 h, 50 µM [6]: > 67%; EC50 [8]: 33.1 µM |
| O=c1cc(-c2cccc(O)c2)oc2cc(O)ccc12 | 6.3 | 14.8 | 8.2 | – |
| COc1cc(-c2cc(=O)c3c(O)cc(O)cc3o2)ccc1O | 2.2 | 1.3 | 1.1 | – |
| O=c1cc(-c2ccccc2O)oc2cc(O)ccc12 | 6.8 | 4.9 | 3.6 | – |
| O=c1c(O)c(-c2ccc(O)cc2)oc2cc(O)cc(O)c12 | 3.5 | 2.6 | 1.8 | fold change (FC) [9]: 7.6 |
| O=c1c(-c2ccc3c(c2)OCO3)coc2cc(OC3CCCCO3)ccc12 (stereo not drawn) | 9.4 | – | – | – |
| COc1ccccc1-c1coc2cc(O)ccc2c1=O | 1.6 | – | – | – |
| O=c1cc(-c2ccc(O)cc2)oc2cc(O)cc(O)c12 | 5.4 | 2.3 | 2 | fold change (FC) [9]: 8.13 |
| CN(CCOc1ccc(CC2SC(=O)NC2=O)cc1)c1ccccn1 (stereo not drawn) [ROSIGLITAZONE] | – | – | – | viability at 48 h, 100 µM [4]: 46% |
| COc1ccc([C@@H]2CC(=O)c3c(O)cc(O)cc3O2)cc1O | 3.8 | 2 | 1.9 | – |
| COc1ccc2c(=O)c(-c3ccc4c(c3)OCO4)coc2c1 | 25.2 | 2.4 | 2.2 | – |
| COc1ccc(/C=C/C(=O)c2ccc(O)cc2O)cc1OC | 3.5 | – | – | – |
| COc1cc(-c2oc3cc(O)cc(O)c3c(=O)c2O)cc(OC)c1O | 1.2 | – | – | – |
| O=c1c(-c2cccc(OCc3ccccc3)c2)coc2cc(O)ccc12 | – | – | – | Activity [1]: inactive |
| CCc1cc2c(=O)c(-c3ccc4c(c3)OCO4)c(C(F)(F)F)oc2cc1O | – | – | – | Activity [1]: inactive |
| O=c1cc(-c2ccccc2)oc2cc(O)cc(O)c12 | 4 | 5.3 | 3.4 | fold change (FC) [9]: 5.6 |
| COc1ccc(-c2cc(=O)c3c(O)cc(O)cc3o2)cc1O | 7.3 | 3.8 | 2.8 | – |
| COc1ccc(-c2oc3cc(O)ccc3c(=O)c2O)cc1OC | 2.4 | – | – | – |
| Oc1ccc(-c2n[nH]cc2-c2ccc3c(c2)OCO3)c(O)c1 | – | – | – | Activity [1]: inactive |
| O=C1C[C@@H](c2ccc(O)cc2)Oc2cc(O)cc(O)c21 | 1.7 | 1.7 | 1.2 | – |

| SMILES | fold change (FC) [1] | fold change (FC) [2] | fold change (FC) [3] | other results |
| --- | --- | --- | --- | --- |
| O=c1cc(-c2ccc(O)cc2)oc2ccc(O)cc12 | 5 | 3.5 | 2.6 | – |
| COc1cc(OC)cc(-c2coc3cc(O)ccc3c2=O)c1 | 116 | 25.3 | 4.8 | EC50 [5]: 18.9 µM; viability at 48 h, 50 µM [6]: > 67%; viability at 48 h, 10 µM [7]: > 80%; EC50 [8]: 24.6 µM |
| O=c1c(-c2ccc(O)c(O)c2)coc2cc(O)ccc12 | 7.5 | – | – | – |
| COc1ccc(-c2cc(=O)c3c(O)cc(O)cc3o2)cc1 | 7.7 | 5.2 | 2.3 | – |
| O=c1cc(-c2ccc(O)cc2)oc2cccc(O)c12 | 8.9 | 3.7 | 2.4 | – |
| CCc1cc2c(=O)c(-c3ccc4c(c3)OCO4)c(C)oc2cc1OCC(=O)O | 2.3 | – | – | – |
| O=c1c(-c2ccc(O)cc2)coc2cc(O)ccc12 | 9.6 | 13.4 | 6.2 | – |
| O=c1c(-c2cccc(F)c2)coc2cc(O)ccc12 | 4.1 | – | – | – |
| COc1ccc(/C=C/C(=O)c2ccc(O)cc2O)cc1 | 2.6 | – | – | – |
| O=c1c(O)c(-c2ccc(O)c(O)c2)oc2cc(O)cc(O)c12 | 1.3 | – | – | – |
| Oc1ccc(-c2n[nH]c(C(F)(F)F)c2-c2ccc(F)cc2)c(O)c1 | 3.9 | – | – | – |
| COc1ccc(-c2c(-c3ccc(O)cc3O)n[nH]c2C)cc1 | 2.2 | – | – | – |
| Oc1ccc(-c2n[nH]cc2-c2ccc(F)cc2)c(O)c1 | 1.7 | – | – | – |
| O=c1c(-c2cc(O)cc(O)c2)coc2cc(O)ccc12 | 7.4 | – | – | – |
| O=c1c(-c2cc(F)c(F)c(F)c2)coc2cc(O)ccc12 | 1.4 | – | – | – |
| COc1c(F)cc(F)cc1-c1coc2cc(O)ccc2c1=O | 7.5 | – | – | – |
| O=c1c(-c2ccc(O)cc2)coc2cc(O)c(O)cc12 | 4.4 | 4 | 1.8 | – |
| O=c1c(-c2ccc(Cl)cc2)coc2cc(O)ccc12 | 2.6 | – | – | – |
| COc1ccc(-c2coc3cc(O)ccc3c2=O)c(OC)n1 | – | – | – | Activity [1]: inactive |
